The source made the active and inactive calls.
Tests used:
Mus musculus [1] = assay: Percentage block of the hind-limb tonic-extensor seizure was determined after application of an electric shock to mice for 60 min followed by 200 mg/kg intraperitoneal dose; format: functional
Summary of the method: (§1)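 Mouse MES test: supramaximal seizure from a 50-mA current (60 Hz, 0.20-s) through corneal electrodes. […] Ten mice per time point. Compound given in aqueous solution or in suspension in ca. 0.1% Tween 80 and distilled water. Free food and water except during testing.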

Mus musculus [2] = assay: Percentage block of the hind-limb tonic-extensor seizure was determined after application of an electric shock to mice for 60 min followed by 400 mg/kg peroral dose; format: functional; settings: route oral; summary of the method: as §1
Mus musculus [3] = assay: Anticonvulsant activity by using a standard maximal electroshock test (MES) in mice, by 400 mg/kg peroral administration of the compound; I=inactive, 0-10% block; format: functional, organism-based; design: dose 400 mg/kg
Summary of the method: (§2)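 Supramaximal electroshock: 50-mA current (60 Hz, 0.20 s) via corneal electrodes induced hind-limb tonic extension; inhibition of this component scored as activity. Mice dosed ip and/or po in aqueous solution or suspension (ca. 0.1% Tween 80, distilled water). Tested at 30, 60, 120 and 240 min (sometimes 45 min); ten mice per time point.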

Mus musculus [4] = assay: Percentage block of the hind-limb tonic-extensor seizure was determined after application of an electric shock to mice for 240 min followed by 200 mg/kg intraperitoneal dose; format: functional; summary of the method: as §2
Mus musculus [5] = assay: Percentage block of the hind-limb tonic-extensor seizure was determined after application of an electric shock to mice for 240 min followed by 400 mg/kg peroral dose; format: functional; settings: route oral; summary of the method: as §2
Mus musculus [6] = assay: Percentage block of the hind-limb tonic-extensor seizure was determined after application of an electric shock to mice for 120 min followed by 200 mg/kg intraperitoneal dose; format: functional; summary of the method: as §2
Mus musculus [7] = assay: Percentage block of the hind-limb tonic-extensor seizure was determined after application of an electric shock to mice for 120 min followed by 400 mg/kg peroral dose; format: functional; settings: route oral; summary of the method: as §2
Mus musculus [8] = assay: Anticonvulsant activity by using a standard maximal electroshock test (MES) in mice, by 100 mg/kg intraperitoneal administration; i= Inactive; format: functional, organism-based; design: dose 100 mg/kg; summary of the method: as §2
Mus musculus [9] = assay: Percentage block of the hind-limb tonic-extensor seizure was determined after application of an electric shock to mice for 30 min followed by 200 mg/kg intraperitoneal dose; format: functional; summary of the method: as §2
Mus musculus [10] = assay: Percentage block of the hind-limb tonic-extensor seizure was determined after application of an electric shock to mice for 30 min followed by 400 mg/kg peroral dose; format: functional; settings: route oral; summary of the method: as §2
Mus musculus [11] = assay: Anticonvulsant activity by using a standard maximal electroshock test (MES) in mice, by 200 mg/kg intraperitoneal administration of the compound; I=inactive, 0-10% block; format: functional, organism-based; design: dose 200 mg/kg; summary of the method: as §2
Mus musculus [12] = assay: Percentage block of the hind-limb tonic-extensor seizure was determined after application of an electric shock to mice for 240 min followed by 200 mg/kg peroral dose; format: functional; settings: route oral; summary of the method: as §2
Mus musculus [13] = assay: Percentage block of the hind-limb tonic-extensor seizure was determined after application of an electric shock to mice for 120 min followed by 200 mg/kg peroral dose; format: functional; settings: route oral; summary of the method: as §2
Mus musculus [14] = assay: Percentage block of the hind-limb tonic-extensor seizure was determined after application of an electric shock to mice for 60 min followed by 100 mg/kg intraperitoneal dose; format: functional; summary of the method: as §2
Mus musculus [15] = assay: Percentage block of the hind-limb tonic-extensor seizure was determined after application of an electric shock to mice for 30 min followed by 100 mg/kg intraperitoneal dose; format: functional; summary of the method: as §2
Mus musculus [16] = assay: Anticonvulsant activity by using a standard maximal electroshock test (MES) in mice, by 200 mg/kg peroral administration of the compound; I=inactive, 0-10% block; format: functional, organism-based; design: dose 200 mg/kg; summary of the method: as §2
Mus musculus [17] = assay: Percentage block of the hind-limb tonic-extensor seizure was determined after application of an electric shock to mice for 120 min followed by 100 mg/kg intraperitoneal dose; format: functional; summary of the method: as §2
Mus musculus [18] = assay: Percentage block of the hind-limb tonic-extensor seizure was determined after application of an electric shock to mice for 60 min followed by 200 mg/kg peroral dose; format: functional; settings: route oral; summary of the method: as §1
Mus musculus [19] = assay: Percentage block of the hind-limb tonic-extensor seizure was determined after application of an electric shock to mice for 240 min followed by 100 mg/kg intraperitoneal dose; format: functional; summary of the method: as §2
Mus musculus [20] = assay: Anticonvulsant activity by using a standard maximal electroshock test (MES) in mice, by 100 mg/kg intraperitoneal administration of the compound; I=inactive, 0-10% block; format: functional, organism-based; design: dose 100 mg/kg; summary of the method: as §2
Mus musculus [21] = assay: Percentage block of the hind-limb tonic-extensor seizure was determined after application of an electric shock to mice for 30 min followed by 200 mg/kg peroral dose; format: functional; settings: route oral; summary of the method: as §2
Mus musculus [22] = assay: Anticonvulsant activity by using a standard maximal electroshock test (MES) in mice, by 100 mg/kg intraperitoneal administration of the compound; i =inactive; format: functional, organism-based; design: dose 100 mg/kg; summary of the method: as §2
Mus musculus [23] = assay: Anticonvulsant activity following p.o. administration by standard maximal electroshock test in mice.; format: functional; settings: po; summary of the method: as §2
Mus musculus [24] = assay: Anticonvulsant activity by using a standard maximal electroshock test (MES) in mice, by intraperitoneal administration of the compound; format: functional; settings: ip; summary of the method: as §2
Mus musculus [25] = assay: Anticonvulsant activity by using a standard maximal electroshock test (MES) in mice, by 100 mg/kg intraperitoneal administration; i=inactive; format: functional, organism-based; design: dose 100 mg/kg; summary of the method: as §2
Mus musculus [26] = assay: Anticonvulsant activity by using a standard maximal electroshock test (MEST) in mice, by 100 mg/kg intraperitoneal administration of the compound; I=inactive; format: functional, organism-based; design: dose 100 mg/kg
Summary of the method: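 Threshold electroshock: 8-mA current (60 Hz, 0.25 s) via ear-clip electrodes, the CS97 in these mice, induced hind-limb tonic extension; inhibition scored as activity. Mice given drug intraperitoneally in aqueous solution or suspension (ca. 0.1% Tween 80, distilled water). Tested at 30 min, sometimes also 240 min; ten mice per time point.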

Mus musculus [27] = assay: Anticonvulsant activity by using a standard maximal electroshock test (MES) in mice, by 100 mg/kg intraperitoneal administration of the compound; I =inactive; format: functional, organism-based; design: dose 100 mg/kg; summary of the method: as §2
Mus musculus [28] = assay: Percentage block of the hind-limb tonic-extensor seizure was determined after application of an electric shock to mice for 60 min followed by 50 mg/kg intraperitoneal dose; format: functional; summary of the method: as §1
Mus musculus [29] = assay: Percentage block of the hind-limb tonic-extensor seizure was determined after application of an electric shock to mice for 120 min followed by 100 mg/kg peroral dose; format: functional; settings: route oral; summary of the method: as §2
Mus musculus [30] = assay: Percentage block of the hind-limb tonic-extensor seizure was determined after application of an electric shock to mice for 240 min followed by 50 mg/kg intraperitoneal dose; format: functional; summary of the method: as §2
Mus musculus [31] = assay: Percentage block of the hind-limb tonic-extensor seizure was determined after application of an electric shock to mice for 60 min followed by 100 mg/kg peroral dose; format: functional; settings: route oral; summary of the method: as §1
Mus musculus [32] = assay: Percentage block of the hind-limb tonic-extensor seizure was determined after application of an electric shock to mice for 30 min followed by 100 mg/kg peroral dose; format: functional; settings: route oral; summary of the method: as §2
Mus musculus [33] = assay: Percentage block of the hind-limb tonic-extensor seizure was determined after application of an electric shock to mice for 240 min followed by 100 mg/kg peroral dose; format: functional; settings: route oral; summary of the method: as §2
Mus musculus [34] = assay: Percentage block of the hind-limb tonic-extensor seizure was determined after application of an electric shock to mice for 30 min followed by 50 mg/kg intraperitoneal dose; format: functional; summary of the method: as §2
Mus musculus [35] = assay: Percentage block of the hind-limb tonic-extensor seizure was determined after application of an electric shock to mice for 120 min followed by 50 mg/kg intraperitoneal dose; format: functional; summary of the method: as §2

CC1(C)OC2C3OC(C)(C)O[C@]3(CO)OC[C@H]2O1 (some centres undefined)
Block (Mus musculus [1]): 0%
Block (Mus musculus [2]): 0%
ED50 (Mus musculus [3]): inactive
Block (Mus musculus [4]): 0%
Block (Mus musculus [5]): 0%
Block (Mus musculus [6]): 0%
Block (Mus musculus [7]): 0%
ED50 (Mus musculus [8]): inactive
Block (Mus musculus [9]): 0%
Block (Mus musculus [10]): 0%
ED50 (Mus musculus [11]): inactive

CC1(C)OC2C3OC(C)(C)O[C@]3(COS(=O)(=O)Nc3ccccc3)OC[C@H]2O1 (some centres undefined)
Block (Mus musculus [12]): 0%
Block (Mus musculus [13]): 0%
Block (Mus musculus [14]): 0%
Block (Mus musculus [15]): 0%
ED50 (Mus musculus [16]): inactive
Block (Mus musculus [17]): 0%
Block (Mus musculus [18]): 0%
Block (Mus musculus [19]): 0%
ED50 (Mus musculus [20]): inactive
Block (Mus musculus [21]): 0%

NS(=O)(=O)OCC1(O)OC[C@@H](O)[C@@H](O)C1O (some centres undefined)
ED50 (Mus musculus [22]): inactive

CC1(C)OC[C@@H]2O[C@@]3(COS(N)(=O)=O)OC(C)(C)OC3[C@@H]2O1 (some centres undefined)
Block (Mus musculus [12]): 50%
ED50 (Mus musculus [23]): 150 mg/kg
Block (Mus musculus [13]): 70%
Block (Mus musculus [14]): 50%
Block (Mus musculus [15]): 30%
Block (Mus musculus [17]): 20%
Block (Mus musculus [18]): 80%
Block (Mus musculus [19]): 0%
Block (Mus musculus [21]): 70%
ED50 (Mus musculus [24]): 100 mg/kg

CC1(C)OCC(COS(N)(=O)=O)O1 (centres undefined)
Block (Mus musculus [12]): 100%
ED50 (Mus musculus [23]): ~75 mg/kg
Block (Mus musculus [13]): 100%
Block (Mus musculus [14]): 70%
Block (Mus musculus [15]): 50%
Block (Mus musculus [17]): 90%
Block (Mus musculus [18]): 90%
Block (Mus musculus [19]): 70%
Block (Mus musculus [21]): 70%
ED50 (Mus musculus [24]): ~100 mg/kg

CC1(COS(N)(=O)=O)CCCCC1
Block (Mus musculus [1]): 30%
Block (Mus musculus [2]): 40%
ED50 (Mus musculus [23]): ~400 mg/kg
Block (Mus musculus [4]): 20%
Block (Mus musculus [5]): 30%
Block (Mus musculus [6]): 20%
Block (Mus musculus [7]): 80%
Block (Mus musculus [9]): 30%
Block (Mus musculus [10]): 50%
ED50 (Mus musculus [24]): 270 mg/kg

CC1(C)OC2C3OC(C)(C)O[C@]3(COC(=O)Nc3ccccc3)OC[C@H]2O1 (some centres undefined)
ED50 (Mus musculus [25]): inactive
Block (Mus musculus [1]): 0%
Block (Mus musculus [2]): 0%
ED50 (Mus musculus [3]): inactive
Block (Mus musculus [4]): 0%
Block (Mus musculus [5]): 0%
Block (Mus musculus [6]): 0%
Block (Mus musculus [7]): 0%
Block (Mus musculus [9]): 0%
Block (Mus musculus [10]): 0%
ED50 (Mus musculus [11]): inactive

CC1(C)OC2C3OC(C)(C)O[C@]3(COC(N)=O)OC[C@H]2O1 (some centres undefined)
ED50 (Mus musculus [26]): inactive

NS(=O)(=O)OCC1COc2ccccc2O1 (centres undefined)
Block (Mus musculus [12]): 80%
ED50 (Mus musculus [23]): 118 mg/kg
Block (Mus musculus [13]): 80%
Block (Mus musculus [14]): 60%
Block (Mus musculus [17]): 30%
Block (Mus musculus [18]): 100%
Block (Mus musculus [19]): 0%
Block (Mus musculus [21]): 100%
ED50 (Mus musculus [24]): ~100 mg/kg

CC1(C)OC2C(OS(N)(=O)=O)C3(COC(C)(C)O3)OC[C@H]2O1 (some centres undefined)
ED50 (Mus musculus [27]): inactive

NS(=O)(=O)OCC1CCc2ccccc2C1 (centres undefined)
ED50 (Mus musculus [23]): 82 mg/kg
Block (Mus musculus [28]): 50%
Block (Mus musculus [29]): 80%
Block (Mus musculus [30]): 0%
Block (Mus musculus [31]): 80%
Block (Mus musculus [32]): 80%
Block (Mus musculus [33]): 30%
Block (Mus musculus [34]): 30%
ED50 (Mus musculus [24]): 56 mg/kg
Block (Mus musculus [35]): 0%

Reference: ChEMBL document CHEMBL1123867, “Anticonvulsant O-alkyl sulfamates. 2,3:4,5-Bis-O-(1-methylethylidene)-beta-D-fructopyranose sulfamate and related compounds” (1987)
